Experimental data as given in ChEMBL document CHEMBL1149396, “In silico design and synthesis of piperazine-1-pyrrolidine-2,5-dione scaffold-based novel malic enzyme inhibitors” (Bioorg Med Chem Lett, 2006).

Molecular target: T1, NADP-dependent malic enzyme (Homo sapiens, UniProt P48163)
T1 sequence (P48163 whole entry): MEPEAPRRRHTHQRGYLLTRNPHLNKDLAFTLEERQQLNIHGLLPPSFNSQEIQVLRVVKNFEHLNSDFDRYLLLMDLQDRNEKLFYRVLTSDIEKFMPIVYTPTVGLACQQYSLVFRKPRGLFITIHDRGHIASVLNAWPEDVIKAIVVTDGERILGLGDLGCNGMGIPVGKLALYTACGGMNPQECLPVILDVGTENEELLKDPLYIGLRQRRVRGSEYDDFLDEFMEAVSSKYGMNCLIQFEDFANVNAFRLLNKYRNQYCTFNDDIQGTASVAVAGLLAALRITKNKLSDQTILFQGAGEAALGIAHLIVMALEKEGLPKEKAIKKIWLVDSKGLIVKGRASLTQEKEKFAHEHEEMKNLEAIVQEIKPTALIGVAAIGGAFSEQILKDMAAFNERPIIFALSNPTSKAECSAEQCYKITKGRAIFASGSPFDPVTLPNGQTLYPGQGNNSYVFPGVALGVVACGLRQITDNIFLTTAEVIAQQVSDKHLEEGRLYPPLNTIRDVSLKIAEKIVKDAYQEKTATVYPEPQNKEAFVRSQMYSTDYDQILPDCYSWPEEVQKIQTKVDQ
Test: Inhibitory activity against cytosolic malic enzyme
Procedure, shortened: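 Coupled endpoint assay. Enzyme pre-incubated with compound 45 min at room temperature in 85 mM Tris pH 7.5 containing 2 mM malic acid and 5 mM MnCl2. Reaction started with 124 µM NADP, run 30 min at room temperature, stopped with 0.5 M EDTA. NADPH formed read via MTS/PMS reduction to formazan, absorbance at 492 nm.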

Row | IC50 | SMILES
1 | 10 µM | O=C1CC(N2CCN(c3cccc(O)c3)CC2)C(=O)N1Cc1ccccc1 (stereo not given)
2 | 0.45 µM | O=C1CC(N2CCN(c3ccc(O)cc3)CC2)C(=O)N1Cc1ccccc1 (stereo not given)
3 | > 20 µM | COc1ccc(N2CCN(C3CC(=O)N(c4ccccc4)C3=O)CC2)cc1 (stereo not given)
4 | > 20 µM | COc1ccc(N2CCN(C3CC(=O)N(Cc4ccccc4)C3=O)CC2)cc1 (stereo not given)
5 | 0.56 µM | Cc1ccc(N2C(=O)CC(N3CCN(c4ccc(O)cc4)CC3)C2=O)cc1Cl (stereo not given)
6 | 3.15 µM | O=C1CC(N2CCN(c3cccc(C(F)(F)F)c3)CC2)C(=O)N1c1ccccc1 (stereo not given)
7 | > 20 µM | O=C1CC(N2CCN(c3ccccc3O)CC2)C(=O)N1Cc1ccccc1 (stereo not given)
8 | 10 µM | O=C1CC(N2CCN(c3ccc(F)cc3)CC2)C(=O)N1c1ccccc1 (stereo not given)
9 | > 20 µM | COc1ccc(N2CCN(C3CC(=O)N(c4cccc(Cl)c4Cl)C3=O)CC2)cc1 (stereo not given)
10 | 0.15 µM | O=C1CC(N2CCN(c3ccc(O)cc3)CC2)C(=O)N1c1ccccc1 (stereo not given)
